In PubChem BioAssay AID743061 (The Scripps Research Institute Molecular Screening Center, 2013):

target: Methionine--tRNA ligase, mitochondrial (Homo sapiens) (UniProt Q96GW9); assay: inhibitors of human mitochondrial MetRS, late-stage follow-up, selectivity assay for T. brucei MetRS inhibitor project, biochemical, radioactivity, round 1 (AID 743061); conditions: recombinant human mtMetRS, [3H]Met tRNA charging, at 10 µM, stronger effect = higher value;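 note: 0% = DMSO with full reaction and 100% = DMSO wells lacking tRNA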
In short: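 System: human mitochondrial MetRS enzyme / Buffer or medium: pH 8.0 reaction buffer containing 2.5 mM ATP / Probe or stimulus: 240 nM [3H]methionine with bulk E. coli tRNA acceptor / Doses: 10 and 1 µM / Times: 15 min compound–enzyme preincubation, then 1 h reaction at room temperature / Detection: scintillation counts of TCA-precipitated charged tRNA on filters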

SMILES | inhibition
O=C(NCc1nc2ccccc2[nH]1)C1=C[C@H](c2ccc(Br)cc2)C[C@H](OCc2ccc(CO)cc2)O1 | 17.2%
Cc1ccc(NC(=O)CN(C)C(=O)CCSc2ccc(F)cc2)cc1 | -21.5%
O=C(N/C(=C\c1cccnc1)c1nc2ccccc2[nH]1)c1cccc(Br)c1 | 4.89%
Cc1cccc(C(=O)NCCc2nc3ccccc3n2CCOc2ccccc2)c1 | 4.57%
O=C(Cn1cnc2ccccc21)Nc1cccc([N+](=O)[O-])c1 | -2.2%
Cn1c(CCNC(=O)c2ccc(Cl)cc2)nc2ccccc21 | 12.5%
COc1ccc2[nH]c3nc(SCC(=O)Nc4ccc5c(c4)OCO5)nnc3c2c1 | 24.5%
CC(=O)c1c[nH]c(C(=O)NCc2cccc(C(F)(F)F)c2)c1 | 43.8%
O=C(CC(=O)Nc1cccc(Cl)c1)NN=Cc1ccccc1 | 9.82%
CC(=O)N(CCc1ccccc1)C1CC(=O)N(c2ccc(Br)cc2)C1=O (stereo unspecified) | 2%
CC(C)(C)[C@H]1C=C(C(=O)NCc2nc3ccccc3[nH]2)O[C@@H](OCc2ccc(CO)cc2)C1 | 10.3%
O=C(NCc1nc2ccccc2[nH]1)C1=C[C@H](c2csc3ccccc23)C[C@H](OCCCCO)O1 | 2.21%
O=C(Cn1cc(C(=O)COc2ccccc2)c2ccccc21)Nc1cccc(C(F)(F)F)c1 | 3.08%
CC(C)OCCCN1CC(=O)N2C(c3cccc([N+](=O)[O-])c3)c3[nH]c4ccccc4c3C[C@H]2C1=O (stereo partly specified) | -3.65%
O=C(CC=NOCc1ccc([N+](=O)[O-])cc1)Nc1ccc(Br)cc1 | -6.71%
CCc1ccc2c(c1)c1nnc(SCC(=O)Nc3ccc4c(c3)OCO4)nc1n2C | 5.87%
